These results are taken from ChEMBL document CHEMBL1156036, “A class of novel N-(3S-1,2,3,4-tetrahydroisoquinoline-3-carbonyl)-L-amino acid derivatives: their synthesis, anti-thrombotic activity evaluation, and 3D QSAR analysis” (Eur J Med Chem, 2009).

pIC50: −log10 of the molar value. Square brackets hold non-standard residues; d marks the D form. Peptide text beside a SMILES is read from it. Tic = O=C(O)[C@@H]1Cc2ccccc2CN1

Holding throughout (format): functional
A short description of assay [1]: Antiplatelet aggregatory activity in pig […] assessed as inhibition of arachidonic acid-induced platelet aggregation. The following applies: Sus scrofa. The essentials:
(§1)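 Pig blood spun 1000g 10 min for platelet-rich plasma, then 1500g 10 min for platelet-poor plasma; platelets adjusted to 2×10^8/ml with autologous PPP. Test agent in NS (final 100 to 0.001 μM) added to 0.5 ml plasma, then inducer in NS: PAF 0.1 μM, ADP 10 μM, AA 350 μM or thrombin 0.1 U/ml (final). Optical aggregometry, 37 °C, 5 min, six tubes.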

Assay [2] in a line: Antiplatelet aggregatory activity in pig […] assessed as inhibition of platelet-activating factor-induced platelet aggregation. The conditions noted are these: Sus scrofa. The essentials: as §1
Assay [3] in a line: Antiplatelet aggregatory activity in pig […] assessed as inhibition of thrombin-induced platelet aggregation. The conditions noted are these: Sus scrofa. The procedure, abridged: as §1
Assay [4] has as its system Rattus norvegicus. As to the kind of experiment: Antithrombotic activity in Wistar rat assessed as reduction of wet thrombus weight at 5 umol/kg, iv after 15 mins. The procedure, abridged: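 Male Wistar rats, 250-300 g, given agent dissolved in NS (kept on ice) intravenously; Aspirin 15 μmol/kg as reference, NS as vehicle. Pentobarbital sodium 80.0 mg/kg i.p. Arteriovenous shunt from right carotid artery to left jugular vein via polyethylene tube containing a thread; blood flowed 15 min; wet thrombus weighed, n = 12, mean ± SD.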

Assay [5] can be described thus: Antiplatelet aggregatory activity in pig […] assessed as inhibition of ADP-induced platelet aggregation. The conditions noted are these: Sus scrofa. The procedure, abridged: as §1
For assay [6], the species on record is Rattus norvegicus. Description: Ratio of compound antithrombotic potency to aspirin antithrombotic potency in Wistar rat assessed as reduction of wet thrombus weight.

With `N[C@@H](Cc1ccc(O)cc1)C(=O)N1Cc2ccccc2C[C@H]1C(=O)O` (H-Tyr-[Tic]-OH), the pIC50 was 6.27 in assay [1], 6.18 in assay [2] and 6.13 in assay [3]. Further, in the assay with Rattus norvegicus [4], the Activity was determined as 20.92 mg.

For the compound `CSCC[C@H](N)C(=O)N1Cc2ccccc2C[C@H]1C(=O)O` (H-Met-[Tic]-OH), the pIC50 was 6.58 in assay [5], 6.42 in assay [1] and 6.39 in assay [2]. Also, the Activity with Rattus norvegicus [4] is reported as 19.56 mg.

For the compound `NC(=O)C[C@H](N)C(=O)N1Cc2ccccc2C[C@H]1C(=O)O` (H-Asn-[Tic]-OH), the pIC50 in assay [5] was 6.27; in assay [1], 6.37; in assay [2], 6.44; in assay [3], 6.31. In the assay with Rattus norvegicus [4], the Activity was found to be 22.66 mg.

Take `O=C(O)[C@H](Cc1c[nH]c2ccccc12)NC(=O)[C@@H]1Cc2ccccc2CN1` (H-[Tic]-Trp-OH): the pIC50 in assay [5] was 6.92; in assay [1] it was 6.43; in assay [2], 6.18; in assay [3], 6.63. In the assay on Rattus norvegicus [4], the Activity was 21.3 mg. In addition, the Ratio in the assay filed under Rattus norvegicus [6] is recorded as >30.

On to `NC(=O)C[C@H](NC(=O)[C@@H]1Cc2ccccc2CN1)C(=O)O` (H-[Tic]-Asn-OH), for which the pIC50 in assay [5] is 6.33; in assay [1], 6.78; in assay [2], 6.82; in assay [3] it was 6.26. Moreover, the Activity in the assay on Rattus norvegicus [4] came to 20.24 mg. Moreover, in the assay listed under Rattus norvegicus [6], the Ratio was >30.

On to `NCCCC[C@H](NC(=O)[C@@H]1Cc2ccccc2CN1)C(=O)O` (H-[Tic]-Lys-OH), for which the pIC50 in assay [5] is 6.71; in assay [1], 6.56; in assay [2], 5.98; in assay [3] it was 6.13. In addition, the Activity with Rattus norvegicus [4] is 21.28 mg. In addition, the Ratio in the assay listed under Rattus norvegicus [6] was >30.

For the compound `CC(C)[C@H](NC(=O)[C@@H]1Cc2ccccc2CN1)C(=O)O` (H-[Tic]-Val-OH), the pIC50 in assay [5] was 6.42; in assay [1], 6.41; in assay [2], 6.03; in assay [3] it was 6.70. Further, the Activity with Rattus norvegicus [4] is given as 19.2 mg. Further, the Ratio in the assay listed under Rattus norvegicus [6] is on record as >30.

As for `C[C@@H](O)[C@H](NC(=O)[C@@H]1Cc2ccccc2CN1)C(=O)O` (H-[Tic]-Thr-OH), the pIC50 in assay [5] is 6.79; in assay [1] it was 6.38; in assay [2] it was 6.23; in assay [3] it was 6.12. Besides, the Activity in the assay with Rattus norvegicus [4] is on record as 21.25 mg. For the same compound, the Ratio in the assay listed under Rattus norvegicus [6] was >30.

For the compound `N[C@@H](CCC(=O)O)C(=O)N1Cc2ccccc2C[C@H]1C(=O)O` (H-Glu-[Tic]-OH), the pIC50 was 6.31 in assay [5], 6.43 in assay [1], 6.26 in assay [2] and 6.23 in assay [3]. Further, the Activity in the assay with Rattus norvegicus [4] stood at 20.87 mg.

For the compound `O=C(O)CC[C@H](NC(=O)[C@@H]1Cc2ccccc2CN1)C(=O)O` (H-[Tic]-Glu-OH), the pIC50 in assay [5] was 6.32; in assay [1], 6.45; in assay [2], 6.75; in assay [3] it was 6.26. For the same compound, the Activity in the assay on Rattus norvegicus [4] amounted to 19.69 mg. For the same compound, in the assay listed under Rattus norvegicus [6], the Ratio is listed as >30.

Take `C[C@H](N)C(=O)N1Cc2ccccc2C[C@H]1C(=O)O` (H-Ala-[Tic]-OH): the pIC50 was 6.19 in assay [5], 6.34 in assay [1], 6.02 in assay [2] and 6.13 in assay [3]. Further, in the assay with Rattus norvegicus [4], the Activity is 20.3 mg.

`CC[C@H](C)[C@H](N)C(=O)N1Cc2ccccc2C[C@H]1C(=O)O` (H-Ile-[Tic]-OH): the pIC50 in assay [5] was 6.50; in assay [1] it was 6.62; in assay [2], 6.08; in assay [3], 6.17. Also, the Activity with Rattus norvegicus [4] came out at 21.14 mg.

Take `O=C(O)[C@@H]1Cc2ccccc2CN1C(=O)[C@@H]1CCCN1` (H-Pro-[Tic]-OH): the pIC50 is 6.43 in assay [5], 6.28 in assay [1] and 6.23 in assay [3]. Besides, the Activity in the assay with Rattus norvegicus [4] was 21.09 mg.

For the compound `CC[C@H](C)[C@H](NC(=O)[C@@H]1Cc2ccccc2CN1)C(=O)O` (H-[Tic]-Ile-OH), the negative logarithm of the IC50 (pIC50) was 6.27 in assay [5], 6.35 in assay [1], 6.03 in assay [2] and 6.18 in assay [3]. For the same compound, the Activity with Rattus norvegicus [4] was determined as 20.03 mg. Further, the Ratio in the assay listed under Rattus norvegicus [6] was >30.

Consider `O=C(O)[C@H](CS)NC(=O)[C@@H]1Cc2ccccc2CN1` (H-[Tic]-Cys-OH), for which the pIC50 was 6.64 in assay [5], 6.34 in assay [1], 6.11 in assay [2] and 6.41 in assay [3]. Also, in the assay on Rattus norvegicus [4], the Activity is on record as 20.91 mg. In addition, the Ratio in the assay filed under Rattus norvegicus [6] is listed as >30.

Turning to `NC(=O)CC[C@H](N)C(=O)N1Cc2ccccc2C[C@H]1C(=O)O` (H-Gln-[Tic]-OH), the pIC50 was 6.52 in assay [5], 6.39 in assay [1], 6.41 in assay [2] and 6.26 in assay [3]. Besides, in the assay on Rattus norvegicus [4], the Activity is reported as 21.3 mg.

For `O=C(O)CNC(=O)[C@@H]1Cc2ccccc2CN1` (H-[Tic]-Gly-OH), the pIC50 was 6.30 in assay [5], 6.97 in assay [1], 6.10 in assay [2] and 6.51 in assay [3]. Also, the Activity in the assay on Rattus norvegicus [4] is on record as 20.24 mg. Also, in the assay listed under Rattus norvegicus [6], the Ratio was >30.

Take `CC(C)[C@H](N)C(=O)N1Cc2ccccc2C[C@H]1C(=O)O` (H-Val-[Tic]-OH): the negative logarithm of the IC50 (pIC50) in assay [5] was 6.41; in assay [1], 6.37; in assay [2], 6.20; in assay [3], 6.19. Further, the Activity with Rattus norvegicus [4] worked out at 20.12 mg.

Consider `N[C@@H](CC(=O)O)C(=O)N1Cc2ccccc2C[C@H]1C(=O)O` (H-Asp-[Tic]-OH), for which the values for the negative logarithm of the IC50 (pIC50) in assay [5], in assay [1] and in assay [2] were 6.46, 6.46 and 6.42, respectively. Moreover, the Activity in the assay on Rattus norvegicus [4] was 20.3 mg.

As to `CSCC[C@H](NC(=O)[C@@H]1Cc2ccccc2CN1)C(=O)O` (H-[Tic]-Met-OH), the pIC50 in assay [5] was 6.64; in assay [1] it was 6.72; in assay [2], 6.42; in assay [3], 6.51. The Activity in the assay with Rattus norvegicus [4] is reported as 21.74 mg. Further, the Ratio in the assay filed under Rattus norvegicus [6] is given as >30.

On to `NC(=O)CC[C@H](NC(=O)[C@@H]1Cc2ccccc2CN1)C(=O)O` (H-[Tic]-Gln-OH), for which the negative-log IC50 (pIC50) in assay [5] is 6.63; in assay [1], 6.31; in assay [2], 6.86; in assay [3], 6.03. Moreover, the Activity with Rattus norvegicus [4] is reported as 22.08 mg. Also, the Ratio in the assay filed under Rattus norvegicus [6] is given as >30.

With `O=C(O)[C@H](Cc1c[nH]cn1)NC(=O)[C@@H]1Cc2ccccc2CN1` (H-[Tic]-His-OH), the negative-log IC50 (pIC50) in assay [5] is 6.18; in assay [1] it was 6.31; in assay [2] it was 6.14; in assay [3] it was 6.43. The Activity in the assay with Rattus norvegicus [4] stood at 20.86 mg. Further, in the assay listed under Rattus norvegicus [6], the Ratio is on record as >30.

With `N[C@@H](Cc1ccccc1)C(=O)N1Cc2ccccc2C[C@H]1C(=O)O` (H-Phe-[Tic]-OH), the pIC50 in assay [5] is 6.43; in assay [1], 6.18; in assay [3], 6.07. Also, the Activity in the assay on Rattus norvegicus [4] was found to be 22.23 mg.

Consider `N[C@@H](Cc1c[nH]cn1)C(=O)N1Cc2ccccc2C[C@H]1C(=O)O` (H-His-[Tic]-OH), for which the pIC50 in assay [5] is 6.49; in assay [1], 6.45; in assay [2], 6.17; in assay [3], 6.16. For the same compound, in the assay with Rattus norvegicus [4], the Activity was 21.78 mg.

For `C[C@H](NC(=O)[C@@H]1Cc2ccccc2CN1)C(=O)O` (H-[Tic]-Ala-OH), the pIC50 is 6.46 in assay [5], 6.98 in assay [1], 6.45 in assay [2] and 6.31 in assay [3]. Moreover, in the assay on Rattus norvegicus [4], the Activity came to 21.4 mg. In the assay listed under Rattus norvegicus [6], the Ratio was >30.

On to `N=C(N)NCCC[C@H](N)C(=O)N1Cc2ccccc2C[C@H]1C(=O)O` (H-Arg-[Tic]-OH), for which the pIC50 in assay [5] was 6.68; in assay [1], 6.53; in assay [2], 6.29; in assay [3], 6.25. Moreover, the Activity with Rattus norvegicus [4] stood at 20.06 mg.

Regarding `NCCCC[C@H](N)C(=O)N1Cc2ccccc2C[C@H]1C(=O)O` (H-Lys-[Tic]-OH), the pIC50 in assay [5] is 6.49; in assay [1], 6.28; in assay [2], 6.33; in assay [3] it was 6.08. Moreover, the Activity in the assay on Rattus norvegicus [4] is 21.31 mg.

Take `C[C@@H](O)[C@H](N)C(=O)N1Cc2ccccc2C[C@H]1C(=O)O` (H-Thr-[Tic]-OH): the pIC50 in assay [5] was 6.62; in assay [1], 6.67; in assay [2] it was 6.39; in assay [3], 6.06. In the assay with Rattus norvegicus [4], the Activity is given as 20.73 mg.

In the case of `N[C@@H](CO)C(=O)N1Cc2ccccc2C[C@H]1C(=O)O` (H-Ser-[Tic]-OH), the negative-log IC50 (pIC50) in assay [5] is 6.99; in assay [1] it was 6.24; in assay [2], 6.57; in assay [3] it was 6.30. Moreover, in the assay on Rattus norvegicus [4], the Activity is on record as 18 mg.

Turning to `NCC(=O)N1Cc2ccccc2C[C@H]1C(=O)O` (H-Gly-[Tic]-OH), the pIC50 in assay [5] was 6.44; in assay [1] it was 6.36; in assay [2], 6.06; in assay [3], 6.12. In addition, the Activity in the assay on Rattus norvegicus [4] is 21.17 mg.

`CC(C)C[C@H](N)C(=O)N1Cc2ccccc2C[C@H]1C(=O)O` (H-Leu-[Tic]-OH): the pIC50 in assay [5] was 6.47; in assay [1] it was 6.24; in assay [2] it was 6.05; in assay [3] it was 6.14. The Activity in the assay with Rattus norvegicus [4] is reported as 19.12 mg.
